Bioassay records (PubChem)
Kir21 inh: inhibitors of mouse Kir2.1 inward-rectifier potassium channel | HEK293-Kir2.1, FluxOR thallium flux fluorescence; stronger effect = lower value | B-score at 10 µM | 0.85% of 310,000 active | P35561 | AID 1672;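 active = fluorescence ratio B-score at or below minus 3 SD of library scores, with starting-brightness B-score within 2 SD, cut at about -4.2 in these data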;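 also: channel flux triggered by added potassium and thallium sulfate stimulus; B-score of peak minus minimum fluorescence over baseline after thallium stimulus; more negative B-score means stronger Kir2.1 block with less thallium influx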
Target sequence (P35561 whole entry, looked up): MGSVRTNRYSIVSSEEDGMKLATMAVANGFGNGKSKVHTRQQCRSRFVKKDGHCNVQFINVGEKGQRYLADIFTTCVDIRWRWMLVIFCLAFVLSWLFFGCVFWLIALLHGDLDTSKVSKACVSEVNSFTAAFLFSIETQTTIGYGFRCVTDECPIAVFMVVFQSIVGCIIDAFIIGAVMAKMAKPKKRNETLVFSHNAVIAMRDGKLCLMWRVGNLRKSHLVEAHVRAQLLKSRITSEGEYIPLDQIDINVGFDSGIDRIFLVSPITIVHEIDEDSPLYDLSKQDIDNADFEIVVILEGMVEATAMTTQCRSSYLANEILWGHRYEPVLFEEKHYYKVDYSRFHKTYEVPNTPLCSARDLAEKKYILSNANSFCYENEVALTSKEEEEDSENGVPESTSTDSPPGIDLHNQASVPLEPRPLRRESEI
KCNQ1 act: potentiates or activates the human KCNQ1 potassium channel; B-score at 10 µM; P51787; 0.35% of 310,000 active; CHO-K1 KCNQ1, thallium flux FluxOR fluorescence; stronger effect = higher value;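 active = fluorescence ratio B-score, a plate-corrected score, at least three library SD, with initial intensity B-score within 5 SD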
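assay system = KCNQ1-transfected CHO-K1 cells | medium = assay buffer with matched DMSO | probe or stimulus = depolarizing K+/Tl+ stimulus, K2SO4 and Tl2SO4 each 12.5 mM in 5x stock | dosing = single dose | incubation = dye 90 min, compound 20 min, room temperature | detection = kinetic FluxOR fluorescence, 10 s baseline plus 110 s post-stimulus | evaluation = ratio B score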
hERG rescue: shields human hERG channel from block by proarrhythmic agents. CHO-hERG, FluxOR thallium flux, dofetilide IC70 present. activation (rescue from dofetilide block), less the hit threshold, % at 10 µM. 0.51% of 310,000 active. AID 1511;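 active = activation above the mean of controls blocked by dofetilide plus 5 SD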;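 also: thallium influx through hERG after potassium depolarization seen as dye fluorescence rise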
KCNQ1 block: human KCNQ1 channel inhibition; P51787; CHO-K1 KCNQ1, FluxOR thallium flux fluorescence; stronger effect = higher value; B-score at 10 µM; 1.3% of 310,000 active; AID 2642;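 active = compounds whose thallium flux B-score, printed positive for inhibition, exceeds three library SD while starting fluorescence stays within three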;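 also: channel opened by potassium depolarization with thallium stimulus after 20 min compound exposure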
KCNK9 inh-1: human KCNK9 channel inhibition; HEK293 KCNK9, FluxOR thallium flux fluorescence; stronger effect = lower value; B-score at 10 µM; 1.2% of 310,000 active;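 active = ratio B-score over 3 SD below the library mean, with starting fluorescence within 5 SD of its mean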;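 also: negative B-score means less thallium flux so channel inhibition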
Target sequence (Q9NPC2 whole entry, looked up): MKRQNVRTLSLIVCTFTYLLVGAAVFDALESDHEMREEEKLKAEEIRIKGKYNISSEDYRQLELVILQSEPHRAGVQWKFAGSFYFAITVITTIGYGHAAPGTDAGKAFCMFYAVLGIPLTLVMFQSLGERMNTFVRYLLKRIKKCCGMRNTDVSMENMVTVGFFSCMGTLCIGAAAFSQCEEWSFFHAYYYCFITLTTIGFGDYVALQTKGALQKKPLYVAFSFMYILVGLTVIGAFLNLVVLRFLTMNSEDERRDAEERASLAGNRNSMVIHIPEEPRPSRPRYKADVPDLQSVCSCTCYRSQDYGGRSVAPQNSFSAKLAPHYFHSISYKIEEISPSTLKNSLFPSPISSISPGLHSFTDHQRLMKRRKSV
KCNK3 inh: human KCNK3 channel inhibition, primary screen. O14649. CHO-KCNK3 thallium flux, FluxOR fluorescence; stronger effect = lower value. B-score at 10 µM. 0.84% of 340,000 active;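 active = B-score under library mean minus 4 SD, starting fluorescence ratio at most library mean plus 5 SD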;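 also: more negative B-score means stronger inhibition of thallium flux through KCNK3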
hERG ctr: hERG (human) inhibition as Kir2.1 counter-screen; shares compounds with Kir21 inh; hERG-expressing cells, thallium flux; inhibition, % at 10 µM; 20% of 320 active; AID 2236;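 also: host cells are CHO cells stably expressing hERG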
KCNK9 inh-2: tests whether Kir2.1 inhibitors also affect human KCNK9; shares compounds with Kir21 inh; KCNK9-expressing cells, ion flux inhibition; inhibition, % at 10 µM; 5% of 320 active; AID 2329
Kir2-1 patch inh: mouse Kir2.1 inward rectifier channel inhibition. 71% of 320 active. Kir2.1 cells, automated patch-clamp current inhibition. inhibition, % at 25 µM. shares compounds with Kir21 inh
KCNQ1 inh valid: human KCNQ1 channel inhibition, validation assay; shares compounds with KCNQ1 block; KCNQ1 cell line, FluxOR thallium flux fluorescence; inhibition, % at 10 µM; 93% of 1,600 active; AID 588353;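 active = primary screen active, with duplicate mean exceeding buffer control mean plus 3 SD of buffer wells, cut at about 28% in these data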
CHO Tl flux: KCNQ1 inhibitor counter-screen hit in parental CHO cells. AID 588366. parental CHO-K1, FluxOR thallium flux fluorescence ratio; stronger effect = lower value; zero means no signal rise above baseline. 21% of 1,600 active. shares compounds with KCNQ1 block. fluorescence ratio (Tl flux) at 10 µM;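 active = mean of duplicate thallium-flux fluorescence ratios in parental host cells more than 5 SD below the buffer control mean, cut at about 0.38 in these data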;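 also: ratio is peak minus minimum fluorescence divided by baseline fluorescence; actives read low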
KCNQ1 ephys val: confirmation of human KCNQ1 potassium channel inhibitors by electrophysiology; shares compounds with KCNQ1 block; KCNQ1-CHO cells, automated patch clamp current; 20% of 490 active; calls only at 10 µM;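 active = KCNQ1 current drop exceeding 3 SD of negative control wells, seen in both duplicate runs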;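 also: steady state current during a 2 s step from -80 to +40 mV; negative values mean current inhibition and positive values mean potentiation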
KCNQ2 spec: rat KCNQ2 inhibition in KCNQ1 inhibitor specificity screen | KCNQ2 cells, FluxOR thallium flux fluorescence | shares compounds with KCNQ1 block | inhibition, % at 10 µM | 71% of 1,600 active;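 active = mean percent inhibition of the KCNQ2 thallium signal more than 5 SD above the buffer-only control wells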;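 also: KCNQ2 expressed in CHO cells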
KCNQ1 KCNE1 spec: selectivity of KCNQ1 inhibitors: inhibition of human KCNQ1/KCNE1 channel; KCNQ1/KCNE1 cells, FluxOR thallium flux fluorescence; AID 652147; shares compounds with KCNQ1 block; 77% of 1,600 active; inhibition, % at 10 µM;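 active = mean percent inhibition of duplicate wells above the buffer-only control mean plus 3 SD of those controls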
KCNK9 block conf: confirmation of human KCNK9 potassium channel inhibitors; HEK293 KCNK9 cells, FluxOR thallium flux fluorescence; AID 492992; 43% of 4,900 active; shares compounds with KCNK9 inh-1; inhibition, % at 10 µM;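 active = thallium signal inhibited by more than 5 SD of the compound-free buffer control wells, on both duplicate plates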
Kir2-1 spec: selectivity of KCNK9 modulators against mouse Kir2.1; shares compounds with KCNK9 inh-1; Kir2.1 cells, FluxOR thallium flux fluorescence; inhibition, % at 10 µM; 4% of 4,900 active;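 active = thallium signal drop more than 5 SD beyond the mean of the no-compound control wells, seen in both duplicate plates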;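 also: signal is fluorescence rise after thallium addition divided by baseline fluorescence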
KCNK9 uninduced: second check of KCNK9 modulator effects in non-induced HEK293 cells | FluxOR thallium flux | 40% of 4,900 active | shares compounds with KCNK9 inh-1 | inhibition, % at 10 µM | AID 492997;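 active = thallium signal drop beyond 5 SD of the untreated control mean, on both duplicate plates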
KCNK3 confirm: human KCNK3 channel inhibition, confirmation assay; shares compounds with KCNK3 inh; CHO-KCNK3 thallium flux, FluxOR fluorescence; 0% buffer, 100% carvedilol maximal block; ratio percent of control, % at 10 µM; 99% of 2,400 active; AID 651638;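 active = ratio percent of control, averaged over triplicates, above buffer control mean plus 5 SD, cut at about 64% in these data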;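 also: ratio is the fluorescence rise from min to max over baseline after thallium stimulus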
KCNK3 uninduced: counter-screen for KCNK3 inhibitors: effect in non-induced cells; shares compounds with KCNK3 inh; non-induced KCNK3 parental cells, FluxOR thallium flux; stronger effect = lower value; thallium flux ratio (lower = more inhibition) at 10 µM; 40% of 2,400 active;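 active = thallium flux ratio, averaged over three wells, more than 5 SD below the buffer control mean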;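 also: host cells are CHO cells without KCNK3 induction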
Of the large screens only hits and unclear results are named; the others gave an inactive call (follow-up assays come after a bar, where shown). A selection: hits, their analogues and other compounds. The true share with any hit is near 3.7%. Unless noted, no rule for the calls is given here.

CCN1CCN(C(=O)c2ccc(COc3ccc(Cl)cc3)o2)CC1	none
COc1ccc2nc(NC(=O)CSc3n[nH]c(N)n3)sc2c1	none
Cc1ccc(-c2nc3ccccn3c2NCc2ccc3c(c2)OCO3)cc1	Kir21 inh -7.1, KCNQ1 block 10, KCNK9 inh-1 -17, KCNK3 inh -9.9 | hERG ctr 63% | KCNK9 inh-2 56% | Kir2-1 patch inh inactive | KCNQ1 inh valid 118 | CHO Tl flux inactive | KCNQ1 ephys val inactive | KCNQ2 spec 113% | KCNQ1 KCNE1 spec 188% | KCNK9 block conf 52% | Kir2-1 spec inactive | KCNK9 uninduced inactive | KCNK3 confirm 143 | KCNK3 uninduced inactive
Clc1ccc(Oc2nc(N3CCOCC3)nc(N3CCOCC3)n2)c(C2CCCCC2)c1	KCNQ1 block 6 | KCNQ1 inh valid 98 | CHO Tl flux 0.37 | KCNQ2 spec 105% | KCNQ1 KCNE1 spec 91% | KCNK9 block conf inactive | Kir2-1 spec inactive | KCNK9 uninduced inactive
Cc1cc(C)c(C)c(OCCCCN(C)Cc2ccccc2)c1	Kir21 inh -7.3 | hERG ctr inactive | KCNK9 inh-2 inactive | Kir2-1 patch inh 8.7% | KCNK9 block conf inactive | Kir2-1 spec 46% | KCNK9 uninduced inactive
CCOC(=O)CSc1nc(Cc2ccccc2)nc2ccccc12	Kir21 inh -6, KCNK9 inh-1 -13 | hERG ctr inactive | KCNK9 inh-2 inactive | Kir2-1 patch inh 32% | KCNK9 block conf 36% | Kir2-1 spec inactive | KCNK9 uninduced inactive | KCNK3 confirm 96 | KCNK3 uninduced inactive
COc1ccc(CN(C(=O)CSc2nnc(-c3ccc(F)cc3)o2)c2ccc(F)cc2)cc1	none
Cc1cccc(/C=C/c2onc(C)c2S(=O)(=O)N2CCC(C(=O)N3CCC(C)CC3)CC2)c1	KCNQ1 block 6 | KCNQ1 inh valid 52 | CHO Tl flux inactive | KCNQ2 spec inactive | KCNQ1 KCNE1 spec 56% | KCNK9 block conf inactive | Kir2-1 spec inactive | KCNK9 uninduced inactive
CCC(CC)C(=O)OCC(=O)C1(O)CCC2C3CCC4=CC(=O)CCC4(C)C3C(O)CC21C (stereo not drawn)	none (no result: Kir21 inh, KCNQ1 act, hERG rescue, KCNQ1 block, KCNK9 inh-1)
CC(C(=O)NCC1CCCCC1)N(C)Cc1ccc(Br)cc1 (stereo not drawn)	KCNQ1 block 8, KCNK3 inh -15 | KCNQ1 inh valid 69.0 | CHO Tl flux inactive | KCNQ2 spec 92.0% | KCNQ1 KCNE1 spec 66.0% | KCNK3 confirm 120.7 | KCNK3 uninduced 0.156
Cc1ccc(NC(=O)COc2nsnc2N2CCOCC2)cc1Cl	none
O=S(=O)(Nc1nc2ccccc2nc1Cl)c1cccc(C(F)(F)F)c1	KCNQ1 block 7 | KCNQ1 inh valid 42.0 | CHO Tl flux inactive | KCNQ2 spec 62.7% | KCNQ1 KCNE1 spec 34.5%
O=[N+]([O-])c1cccc(-c2csc(Nc3ccccc3)n2)c1	KCNK3 inh -14 | hERG ctr inactive | KCNK9 inh-2 inactive | Kir2-1 patch inh inactive | KCNK3 confirm 124 | KCNK3 uninduced 0.14
C=CCNCC(=O)Nc1ccccc1SCC(=O)Nc1ccsc1C(=O)OC	none
O=C(NC1CCN(C(=O)N2c3ccccc3Sc3ccccc32)CC1)c1ccco1	none
CCCCCCCCNc1ncnc2ccccc12	Kir21 inh -8, KCNQ1 block 9 | KCNQ1 inh valid 125 | CHO Tl flux 0.37 | KCNQ2 spec 76% | KCNQ1 KCNE1 spec 118%
CCc1cc(=S)n2c([nH]c3ccccc32)c1C#N	KCNQ1 block 11, KCNK3 inh -9.35 | KCNQ1 inh valid 102.5 | CHO Tl flux inactive | KCNQ1 ephys val inactive | KCNQ2 spec 112.0% | KCNQ1 KCNE1 spec 81.5% | KCNK3 confirm 137.3 | KCNK3 uninduced 0.0573
C=CCc1ccc(OCC(O)CN2CCc3ccccc3C2)c(OC)c1 (stereo not drawn)	Kir21 inh -5.8, KCNK3 inh -9 | hERG ctr 56% | KCNK9 inh-2 inactive | Kir2-1 patch inh 25% | KCNK3 confirm 103 | KCNK3 uninduced 0.14
O=C(COc1ccccc1Br)Nc1ccccc1C(F)(F)F	none
CC(C)CCN(C)C1CCN(S(=O)(=O)c2cccc(C(F)(F)F)c2)CC1	none
CN(C)S(=O)(=O)c1cccc(C(=O)Nc2cc(Cl)cc(Cl)c2)c1	KCNQ1 block 7, KCNK3 inh -12.7 | KCNQ1 inh valid 67.0 | CHO Tl flux inactive | KCNQ2 spec 110.0% | KCNQ1 KCNE1 spec inactive | KCNK3 confirm 125.7 | KCNK3 uninduced inactive
COc1ccc(-n2c(SCC(=O)Nc3ccc(Cl)cc3)nc(O)c(Cc3ccccc3)c2=O)cc1	none | KCNK9 block conf inactive | Kir2-1 spec inactive | KCNK9 uninduced inactive
S=C(NCCc1cccc(Cl)c1)NCc1ccccc1	KCNQ1 block 8 | KCNQ1 inh valid 66 | CHO Tl flux inactive | KCNQ2 spec inactive | KCNQ1 KCNE1 spec 56%
Cc1ccc(S(=O)(=O)N(CC(=O)O)Cc2ccco2)cc1	none
CCOC(=O)c1sc2nc(CC(=O)OC)nc(N3CCN(c4ccccn4)CC3)c2c1C	KCNQ1 block 8 | KCNQ1 inh valid 112 | CHO Tl flux inactive | KCNQ1 ephys val inactive | KCNQ2 spec 110% | KCNQ1 KCNE1 spec 140% | KCNK9 block conf inactive | Kir2-1 spec inactive | KCNK9 uninduced inactive
COc1ccc(OC)c(S(=O)(=O)N2CCC(C(=O)Nc3ccccc3)CC2)c1	none
